Test results as given in ChEMBL document CHEMBL1155932, “False positives in a reporter gene assay: identification and synthesis of substituted N-pyridin-2-ylbenzamides as competitive inhibitors of firefly luciferase” (J Med Chem, 2008).

T1: Luciferin 4-monooxygenase (Luciola lateralis) (UniProt Q01158)
T1 sequence (whole entry): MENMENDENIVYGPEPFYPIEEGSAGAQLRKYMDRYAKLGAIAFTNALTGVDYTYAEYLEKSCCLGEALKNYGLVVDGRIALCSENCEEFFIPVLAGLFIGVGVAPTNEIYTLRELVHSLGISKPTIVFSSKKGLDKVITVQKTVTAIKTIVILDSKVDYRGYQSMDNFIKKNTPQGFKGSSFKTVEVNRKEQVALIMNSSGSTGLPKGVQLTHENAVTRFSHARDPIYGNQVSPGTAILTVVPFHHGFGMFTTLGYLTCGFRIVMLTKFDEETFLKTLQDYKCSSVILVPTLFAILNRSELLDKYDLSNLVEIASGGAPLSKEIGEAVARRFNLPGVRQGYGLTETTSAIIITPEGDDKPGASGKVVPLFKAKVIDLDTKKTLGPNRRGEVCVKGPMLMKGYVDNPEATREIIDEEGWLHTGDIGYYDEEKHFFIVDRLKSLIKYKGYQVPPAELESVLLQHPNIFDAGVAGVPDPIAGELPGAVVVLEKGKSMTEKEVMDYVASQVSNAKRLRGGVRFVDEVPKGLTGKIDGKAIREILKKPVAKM

T2: Luciferin 4-monooxygenase (Luciola lateralis, UniProt Q01158)
T2 sequence (Q01158 whole entry): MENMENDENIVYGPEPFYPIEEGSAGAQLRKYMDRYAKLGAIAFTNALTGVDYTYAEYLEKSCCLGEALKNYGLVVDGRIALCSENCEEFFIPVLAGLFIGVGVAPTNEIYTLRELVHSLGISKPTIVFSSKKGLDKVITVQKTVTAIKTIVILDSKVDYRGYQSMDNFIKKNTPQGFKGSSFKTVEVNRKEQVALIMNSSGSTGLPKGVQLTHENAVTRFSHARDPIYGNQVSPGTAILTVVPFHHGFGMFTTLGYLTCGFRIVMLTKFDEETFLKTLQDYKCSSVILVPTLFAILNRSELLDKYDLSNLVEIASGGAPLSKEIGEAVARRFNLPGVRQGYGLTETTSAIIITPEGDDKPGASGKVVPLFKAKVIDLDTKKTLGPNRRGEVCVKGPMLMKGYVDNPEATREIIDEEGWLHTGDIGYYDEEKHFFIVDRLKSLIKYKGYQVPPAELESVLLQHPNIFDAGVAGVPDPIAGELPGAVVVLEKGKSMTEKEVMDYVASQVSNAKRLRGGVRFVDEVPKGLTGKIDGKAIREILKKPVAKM


The molecules below were run on O=C(Nc1ccc2ccccc2n1)c1ccccc1. Details: Aquatica lateralis; 1 uM.

Row | Molecule | Km | Vmax
1 | Luciferin 4-monooxygenase (Luciola lateralis), Q01158 (protein) MENMENDENIVYGPEPFYPIEEGSAGAQLRKYMDRYAKLGAIAFTNALTGVDYTYAEYLEKSCCLGEALKNYGLVVDGRIALCSENCEEFFIPVLAGLFIGVGVAPTNEIYTLRELVHSLGISKPTIVFSSKKGLDKVITVQKTVTAIKTIVILDSKVDYRGYQSMDNFIKKNTPQGFKGSSFKTVEVNRKEQVALIMNSSGSTGLPKGVQLTHENAVTRFSHARDPIYGNQVSPGTAILTVVPFHHGFGMFTTLGYLTCGFRIVMLTKFDEETFLKTLQDYKCSSVILVPTLFAILNRSELLDKYDLSNLVEIASGGAPLSKEIGEAVARRFNLPGVRQGYGLTETTSAIIITPEGDDKPGASGKVVPLFKAKVIDLDTKKTLGPNRRGEVCVKGPMLMKGYVDNPEATREIIDEEGWLHTGDIGYYDEEKHFFIVDRLKSLIKYKGYQVPPAELESVLLQHPNIFDAGVAGVPDPIAGELPGAVVVLEKGKSMTEKEVMDYVASQVSNAKRLRGGVRFVDEVPKGLTGKIDGKAIREILKKPVAKM | 3.8 µM | 56%

The molecules below were run against T1, Luciferin 4-monooxygenase (Luciola lateralis) (assay: Inhibition of firefly luciferase activity at 10 uM). Details: Aquatica lateralis.
Summary of the method: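 Single 10 µM inhibitor concentration against 32 pM firefly luciferase with 50 µM D-luciferin and 90 µM ATP, pH 7.8 glycine-Tris buffers containing MgSO4 and EDTA. 30 min incubation in the dark at room temperature, then luminescence read. Percent inhibition from n = 2 experiments in duplicate.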

Row | Molecule | inhibition
2 | O=C(Nc1ccc(-c2ccc(C(F)(F)F)cc2)cn1)c1ccccc1 | 39%
3 | O=C(Nc1ccc(-c2ccccc2)cn1)Oc1ccccc1 | 0%
4 | COc1ccc(C(=O)Nc2ccc(-c3ccccc3)cn2)cc1 | 28%
5 | Cc1ccc(C(=O)Nc2ccc(-c3ccccc3)cn2)cc1 | 18%
6 | COc1ccc(C(=O)Nc2ccc(-c3ccccc3)cn2)c(OC)c1 | 26%
7 | O=C(Nc1ccc(-c2ccccc2)cn1)c1ccc(Cl)c(Cl)c1 | 13%
8 | CN(C)c1ccc(-c2ccc(NC(=O)c3ccccc3)nc2)cc1 | 14%
9 | c1ccc(CNc2ccc(-c3ccccc3)cn2)cc1 | 20%
10 | O=C(Nc1cccc(-c2ccccc2)n1)c1ccccc1 | 30%
11 | CN(C)c1ccc(C(=O)Nc2ccc(-c3ccccc3)cn2)cc1 | 35%
12 | O=C(Nc1ccc(-c2ccccc2)cn1)c1ccc(Cl)cc1 | 0%
13 | CC(C)(C)c1ccc(-c2ccc(NC(=O)c3ccccc3)nc2)cc1 | 49%
14 | O=C(Nc1ccc(-c2ccc(Cl)c(Cl)c2)cn1)c1ccccc1 | 4%

The next lines start with the values.

Row | inhibition | Molecule
15 | 38% | O=C(Nc1ccc(-c2cccc(Cl)c2)cn1)c1ccccc1
16 | 12% | CC(C)Oc1ccc(C(=O)Nc2ccc(-c3ccccc3)cn2)cc1
17 | 51% | Cc1ccc(-c2ccc(NC(=O)c3ccccc3)nc2)cc1
18 | 38% | CC(C)Oc1ccc(-c2ccc(NC(=O)c3ccccc3)nc2)cc1
19 | 20% | O=C(Nc1ccccc1)Nc1ccc(-c2ccccc2)cn1
20 | 27% | O=C(Nc1ccccn1)c1ccccc1
21 | 22% | CCCC(=O)Nc1ccc(-c2ccccc2)cn1

The molecules below were run against T2, Luciferin 4-monooxygenase (assay: Inhibition of firefly luciferase activity). Details: not given.
Parameters: species or system Aquatica lateralis
Summary of the method: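 Firefly luciferase (32 pM) in glycine-Tris buffer with EDTA and MgSO4, pH 7.8; substrates 50 µM D-luciferin and 90 µM ATP in glycine-Tris/MgSO4/EDTA/0.1% BSA/azide buffer, pH 7.8. Inhibitor tested at 11 concentrations; 30 min dark incubation, room temperature; luminescence counted. Nonspecific activity defined with 100 µM reference inhibitor. IC50 ± SEM from three experiments in duplicate.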

Row | Molecule | IC50
22 | COc1ccc(C(=O)Nc2ccc(C)cn2)c(OC)c1 | 610 nM
23 | O=C(Nc1ccc(-c2ccccc2)cn1)c1ccccc1 | 69 nM
24 | O=C(Nc1ccc2ccccc2n1)c1ccccc1 | 1700 nM
25 | Cc1ccc(NC(=O)c2ccccc2)nc1 | 6400 nM
26 | O=C(Nc1ccc(-c2ccccc2)cn1)C1CCCCC1 | 2400 nM

Results, then the molecule that gave them:

Row | IC50 | Molecule
27 | 560 nM | O=C(Nc1ccc(-c2ccc(Cl)cc2)cn1)c1ccccc1
28 | 1200 nM | Nc1ccc(C(=O)Nc2ccc(-c3ccccc3)cn2)cc1
29 | 160 nM | O=C(Nc1ccc(-c2ccccc2)cn1)c1cccc(Cl)c1
30 | 310 nM | COc1ccc(-c2ccc(NC(=O)c3ccccc3)nc2)cc1

Substrate: O=C(Nc1ccc2ccccc2n1)c1ccccc1
Details: Aquatica lateralis; 1 uM
Remark: another data set of the same source

Row | Molecule | Km | Vmax
31 | Luciferin 4-monooxygenase (Luciola lateralis), Q01158 (protein) MENMENDENIVYGPEPFYPIEEGSAGAQLRKYMDRYAKLGAIAFTNALTGVDYTYAEYLEKSCCLGEALKNYGLVVDGRIALCSENCEEFFIPVLAGLFIGVGVAPTNEIYTLRELVHSLGISKPTIVFSSKKGLDKVITVQKTVTAIKTIVILDSKVDYRGYQSMDNFIKKNTPQGFKGSSFKTVEVNRKEQVALIMNSSGSTGLPKGVQLTHENAVTRFSHARDPIYGNQVSPGTAILTVVPFHHGFGMFTTLGYLTCGFRIVMLTKFDEETFLKTLQDYKCSSVILVPTLFAILNRSELLDKYDLSNLVEIASGGAPLSKEIGEAVARRFNLPGVRQGYGLTETTSAIIITPEGDDKPGASGKVVPLFKAKVIDLDTKKTLGPNRRGEVCVKGPMLMKGYVDNPEATREIIDEEGWLHTGDIGYYDEEKHFFIVDRLKSLIKYKGYQVPPAELESVLLQHPNIFDAGVAGVPDPIAGELPGAVVVLEKGKSMTEKEVMDYVASQVSNAKRLRGGVRFVDEVPKGLTGKIDGKAIREILKKPVAKM | 53 µM | 95%

The molecules below were run on O=C(Nc1ccc2ccccc2n1)c1ccccc1. Details: Aquatica lateralis; 0.1 uM.

Row | Molecule | Km | Vmax
32 | Luciferin 4-monooxygenase (Luciola lateralis), Q01158 (protein) MENMENDENIVYGPEPFYPIEEGSAGAQLRKYMDRYAKLGAIAFTNALTGVDYTYAEYLEKSCCLGEALKNYGLVVDGRIALCSENCEEFFIPVLAGLFIGVGVAPTNEIYTLRELVHSLGISKPTIVFSSKKGLDKVITVQKTVTAIKTIVILDSKVDYRGYQSMDNFIKKNTPQGFKGSSFKTVEVNRKEQVALIMNSSGSTGLPKGVQLTHENAVTRFSHARDPIYGNQVSPGTAILTVVPFHHGFGMFTTLGYLTCGFRIVMLTKFDEETFLKTLQDYKCSSVILVPTLFAILNRSELLDKYDLSNLVEIASGGAPLSKEIGEAVARRFNLPGVRQGYGLTETTSAIIITPEGDDKPGASGKVVPLFKAKVIDLDTKKTLGPNRRGEVCVKGPMLMKGYVDNPEATREIIDEEGWLHTGDIGYYDEEKHFFIVDRLKSLIKYKGYQVPPAELESVLLQHPNIFDAGVAGVPDPIAGELPGAVVVLEKGKSMTEKEVMDYVASQVSNAKRLRGGVRFVDEVPKGLTGKIDGKAIREILKKPVAKM | 16 µM | 96%
